Source: ChEMBL document CHEMBL1134964, “Heterocyclic benzazole derivatives with antimycobacterial in vitro activity” (2002)
Converted amounts (≈) assume the structure as drawn.

Legend:
Assay type in all cases: functional
HeLa = experiment: The compound was tested for cytotoxicity against HeLa cells.; settings: Homo sapiens
Mycobacterium avium [1] = experiment: In vitro inhibition of Mycobacterium Avium growth after 14 days culture.; settings: 336 h
Summary of the method: (§1)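 Micromethod broth MIC. Compounds tested at 500, 250, 125, 32, 16, 8, 4 and 2, plus one intermediate level between 125 and 32. Plates incubated at 37 C and read at 7, 14 and 21 days. MIC is the lowest concentration at which growth of the mycobacteria was inhibited. MIC could not be set where solubility in the test medium was limited.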

Mycobacterium avium [2] = experiment: In vitro inhibition of Mycobacterium Avium (My 330/88) growth after 21 days culture.; settings: 504 h; summary of the method: as §1
Mycobacterium kansasii [3] = experiment: In vitro inhibition of Mycobacterium Kansasi (My 6 509/96) growth after 14 days culture.; settings: 336 h
Mycobacterium kansasii [4] = experiment: In vitro inhibition of Mycobacterium Kansasi (My 6 509/96) growth after 21 days culture.; settings: 504 h
[5] = system: Mycobacterium tuberculosis; experiment: In vitro inhibition of Mycobacterium Tuberculosis (My 331/88) growth after 14 days culture.; settings: 336 h; summary of the method: as §1
[6] = system: Mycobacterium tuberculosis; experiment: In vitro inhibition of Mycobacterium Tuberculosis (My 331/88) growth after 21 days culture.; settings: 504 h; summary of the method: as §1
Mycobacterium kansasii [7] = experiment: In vitro inhibition of Mycobacterium Kansasi (My 235/80) growth after 14 days culture.; settings: 336 h
Mycobacterium kansasii [8] = experiment: In vitro inhibition of Mycobacterium Kansasi (My 235/80) growth after 21 days culture.; settings: 504 h
Mycobacterium kansasii [9] = experiment: In vitro inhibition of Mycobacterium Kansasi (My 235/80) growth after 7 days culture.; settings: 168 h
[10] = Ratio of cytotoxicity to minimum inhibitory concentration of Mycobacterium tuberculosis My 331/88 was evaluated
Mycobacterium kansasii [11] = experiment: In vitro inhibition of Mycobacterium Kansasi (My 6 509/96) growth after 7 days culture.; settings: 168 h
Mycobacterium kansasii [12] = experiment: In vitro minimum inhibitory concentration the compound for anti-mycobacterial activity was determined against Mycobacterium kansasii (My 235/80) by micromethod after 21 days of incubation; settings: 504 h
Mycobacterium kansasii [13] = experiment: In vitro minimum inhibitory concentration the compound for anti-mycobacterial activity was determined against Mycobacterium kansasii (My 6 509/96) by micromethod after 7 days of incubation; settings: 168 h
Mycobacterium avium [14] = experiment: In vitro minimum inhibitory concentration the compound for anti-mycobacterial activity was determined against Mycobacterium avium (My 330/88) by micromethod after 14 days of incubation; settings: 336 h; summary of the method: as §1
Mycobacterium avium [15] = experiment: In vitro minimum inhibitory concentration the compound for anti-mycobacterial activity was determined against Mycobacterium avium (My 330/88) by micromethod after 21 days of incubation; settings: 504 h; summary of the method: as §1
Mycobacterium kansasii [16] = experiment: In vitro minimum inhibitory concentration the compound for anti-mycobacterial activity was determined against Mycobacterium kansasii (My 235/80) by micromethod after 14 days of incubation; settings: 336 h
Mycobacterium kansasii [17] = experiment: In vitro minimum inhibitory concentration the compound for anti-mycobacterial activity was determined against Mycobacterium kansasii (My 6 509/96) by micromethod after 14 days of incubation; settings: 336 h
Mycobacterium kansasii [18] = experiment: In vitro minimum inhibitory concentration the compound for anti-mycobacterial activity was determined against Mycobacterium kansasii (My 6 509/96) by micromethod after 21 days of incubation; settings: 504 h
[19] = system: Mycobacterium tuberculosis; experiment: In vitro minimum inhibitory concentration the compound for anti-mycobacterial activity was determined against Mycobacterium tuberculosis (My 331/88) by micromethod after 21 days of incubation; settings: 504 h; summary of the method: as §1
Mycobacterium kansasii [20] = experiment: In vitro minimum inhibitory concentration of the compound for anti-mycobacterial activity was determined against Mycobacterium kansasii (My 6 509/96) by micromethod after 7 days of incubation; settings: 168 h

Row | SMILES | CC50 (HeLa) [µM] | MIC (Mycobacterium avium [1]) [µM] | MIC (Mycobacterium avium [2]) [µM] | MIC (Mycobacterium kansasii [3]) [µM] | MIC (Mycobacterium kansasii [4]) [µM] | MIC [5] [µM] | MIC [6] [µM] | MIC (Mycobacterium kansasii [7]) [µM] | MIC (Mycobacterium kansasii [8]) [µM] | MIC (Mycobacterium kansasii [9]) [µM] | Safety index [10] | MIC (Mycobacterium kansasii [11]) [µM] | other results
1 | O=[N+]([O-])c1cc(CSc2nc3ccccc3s2)cc([N+](=O)[O-])c1 | > 144 | 62 (≈ 21.5 µg/mL) | 62 (≈ 21.5 µg/mL) | 32 (≈ 11.1 µg/mL) | > 62 | 2 (≈ 0.695 µg/mL) | 2 (≈ 0.695 µg/mL) | 16 (≈ 5.56 µg/mL) | > 62 | 16 (≈ 5.56 µg/mL) | >72 |  | 
2 | N#Cc1cccc(CSc2nc3ccccc3s2)c1 |  | 32 (≈ 9.04 µg/mL) | 62 (≈ 17.5 µg/mL) | 62 (≈ 17.5 µg/mL) | 125 (≈ 35.3 µg/mL) | 62 (≈ 17.5 µg/mL) | 250 (≈ 70.6 µg/mL) | 250 (≈ 70.6 µg/mL) | 500 (≈ 141 µg/mL) | 125 (≈ 35.3 µg/mL) |  | 32 (≈ 9.04 µg/mL) | 
3 | O=[N+]([O-])c1ccccc1CSc1nc2ccccc2s1 |  | 125 (≈ 37.8 µg/mL) | > 250 | 32 (≈ 9.68 µg/mL) | 125 (≈ 37.8 µg/mL) | 125 (≈ 37.8 µg/mL) | 500 (≈ 151 µg/mL) | 125 (≈ 37.8 µg/mL) |  | 62 (≈ 18.7 µg/mL) |  |  | MIC (Mycobacterium kansasii [12]): 500 µM (≈ 151 µg/mL); MIC (Mycobacterium kansasii [13]): 32 µM (≈ 9.68 µg/mL)
4 | c1ccc(CSc2nc3ccccc3s2)cc1 |  |  |  |  |  | 250 (≈ 64.3 µg/mL) | 500 (≈ 129 µg/mL) |  |  | 62 (≈ 16 µg/mL) |  |  | MIC (Mycobacterium avium [14]): 32 µM (≈ 8.24 µg/mL); MIC (Mycobacterium avium [15]): 62 µM (≈ 16 µg/mL); MIC (Mycobacterium kansasii [16]): 500 µM (≈ 129 µg/mL); MIC (Mycobacterium kansasii [12]): > 500 µM; MIC (Mycobacterium kansasii [17]): 125 µM (≈ 32.2 µg/mL); MIC (Mycobacterium kansasii [18]): 250 µM (≈ 64.3 µg/mL); MIC (Mycobacterium kansasii [13]): 62 µM (≈ 16 µg/mL)
5 | Sc1nc2ccccc2o1 |  | 250 (≈ 37.8 µg/mL) | 500 (≈ 75.6 µg/mL) | 500 (≈ 75.6 µg/mL) | 1000 (≈ 151 µg/mL) | 500 (≈ 75.6 µg/mL) | 500 (≈ 75.6 µg/mL) | 1000 (≈ 151 µg/mL) | 1000 (≈ 151 µg/mL) | 500 (≈ 75.6 µg/mL) |  | 250 (≈ 37.8 µg/mL) | 
6 | N#Cc1ccc(CSc2nc3ccccc3o2)cc1 |  | 62 (≈ 16.5 µg/mL) | 62 (≈ 16.5 µg/mL) | 32 (≈ 8.52 µg/mL) | > 32 | > 62 | > 62 | 32 (≈ 8.52 µg/mL) | > 32 | 32 (≈ 8.52 µg/mL) |  | 16 (≈ 4.26 µg/mL) | 
7 | NC(=S)c1cccc(CSc2nc3ccccc3o2)c1 | 71.9 |  |  |  |  | 8 (≈ 2.4 µg/mL) | 16 (≈ 4.81 µg/mL) |  |  | 8 (≈ 2.4 µg/mL) | 9 |  | MIC (Mycobacterium avium [14]): 62 µM (≈ 18.6 µg/mL); MIC (Mycobacterium avium [15]): 62 µM (≈ 18.6 µg/mL); MIC (Mycobacterium kansasii [16]): 32 µM (≈ 9.61 µg/mL); MIC (Mycobacterium kansasii [12]): 32 µM (≈ 9.61 µg/mL); MIC (Mycobacterium kansasii [17]): 32 µM (≈ 9.61 µg/mL); MIC (Mycobacterium kansasii [18]): 32 µM (≈ 9.61 µg/mL); MIC (Mycobacterium kansasii [13]): 8 µM (≈ 2.4 µg/mL)
8 | O=[N+]([O-])c1cccc(CSc2nc3ccccc3s2)c1 |  | 62 (≈ 18.7 µg/mL) | 62 (≈ 18.7 µg/mL) | 62 (≈ 18.7 µg/mL) | > 62 | > 62 | > 125 | > 125 | > 125 | 62 (≈ 18.7 µg/mL) |  | 32 (≈ 9.68 µg/mL) | 
9 | NC(=S)c1cccc(CSc2nc3ccccc3s2)c1 | 36.7 | 32 (≈ 10.1 µg/mL) | 62 (≈ 19.6 µg/mL) | 16 (≈ 5.06 µg/mL) | 16 (≈ 5.06 µg/mL) |  |  | 16 (≈ 5.06 µg/mL) | 16 (≈ 5.06 µg/mL) | 8 (≈ 2.53 µg/mL) | 4.6 |  | MIC [19]: 16 µM (≈ 5.06 µg/mL); MIC (Mycobacterium kansasii [20]): 8 µM (≈ 2.53 µg/mL)
10 | NC(=S)c1ccc(CSc2nc3ccccc3s2)cc1 | > 158 | 16 (≈ 5.06 µg/mL) | 32 (≈ 10.1 µg/mL) | 8 (≈ 2.53 µg/mL) | 8 (≈ 2.53 µg/mL) | 4 (≈ 1.27 µg/mL) | 8 (≈ 2.53 µg/mL) | 8 (≈ 2.53 µg/mL) | 8 (≈ 2.53 µg/mL) | 4 (≈ 1.27 µg/mL) | >39.5 | 4 (≈ 1.27 µg/mL) | 
11 | NC(=S)c1ccc(CSc2nc3ccccc3o2)cc1 | 78.6 | 32 (≈ 9.61 µg/mL) | 32 (≈ 9.61 µg/mL) | 16 (≈ 4.81 µg/mL) | 16 (≈ 4.81 µg/mL) | 8 (≈ 2.4 µg/mL) | 16 (≈ 4.81 µg/mL) | 16 (≈ 4.81 µg/mL) | 16 (≈ 4.81 µg/mL) | 8 (≈ 2.4 µg/mL) | 9.8 | 8 (≈ 2.4 µg/mL) | 
12 | N#Cc1cccc(CSc2nc3ccccc3o2)c1 |  | 62 (≈ 16.5 µg/mL) | 62 (≈ 16.5 µg/mL) | 62 (≈ 16.5 µg/mL) | 62 (≈ 16.5 µg/mL) | 125 (≈ 33.3 µg/mL) | 125 (≈ 33.3 µg/mL) | 62 (≈ 16.5 µg/mL) | 125 (≈ 33.3 µg/mL) | 32 (≈ 8.52 µg/mL) |  | 32 (≈ 8.52 µg/mL) | 
